Assay [1] deals with Candida albicans. As to the kind of experiment: Antifungal activity against Candida albicans ATCC 76615 after 24 hrs by twofold serial dilution method. The note with it: ATCC 76615, 24 h. Type of assay: functional. The method in brief:
(§1)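 A fungal spore suspension was made in sterile distilled water from a 1-day-old culture grown on Sabouraud agar, then tested against serial dilutions of compounds (DMSO stocks) to determine MIC.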

Assay [2] concerns Pseudomonas aeruginosa. As to the kind of experiment: Antibacterial activity against Pseudomonas aeruginosa ATCC 27853 after 24 hrs by twofold serial dilution method. Type of assay: functional. Conditions: ATCC 27853, 24 h. In a few lines:
(§2)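 Each bacterial suspension was adjusted with sterile saline to 1 × 10⁵ CFU. Compounds were first dissolved in DMSO as stock solutions, then diluted in Mueller–Hinton broth in twofold steps (8, 4, 2, 1, 0.5, 0.25). Dilutions were inoculated and incubated at 37 °C for 24 h, and MIC was read. DMSO plus inoculum without drug served as a solvent control.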

For assay [3], the system named is Bacillus. As to the kind of experiment: Antibacterial activity against Bacillus proteus ATCC 13315 after 24 hrs by twofold serial dilution method. It counts as functional. The note with it: ATCC 13315, 24 h. The method in brief:
as §2

The subject of assay [4] is Bacillus subtilis. Nature of the assay: Antibacterial activity against Bacillus subtilis ATCC 21216 after 24 hrs by twofold serial dilution method. Type of assay: functional. Conditions: ATCC 21216, 24 h. In a few lines:
as §2

Assay [5] deals with Staphylococcus aureus. As to the kind of experiment: Antibacterial activity against Staphylococcus aureus ATCC 6538 after 24 hrs by twofold serial dilution method. It counts as functional. The note with it: ATCC 6538, 24 h. In a few lines:
as §2

Assay [6] deals with Staphylococcus aureus. Nature of the assay: Antibacterial activity against methicillin-resistant Staphylococcus aureus N315 after 24 hrs by twofold serial dilution method. It counts as functional. The note with it: N315, 24 h. In a few lines: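 Compounds were dissolved in DMSO as stock, then diluted twofold in Mueller–Hinton broth. Chloromycin and norfloxacin were run as reference drugs. The inoculum was adjusted in sterile saline to 1 × 10⁵ CFU, and a DMSO-plus-inoculum well served as solvent control. Plates were incubated at 37 °C for 24 h and read as MIC.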

The test system of assay [7] is Escherichia coli. As to the kind of experiment: Antibacterial activity against Escherichia coli ATCC 8099 after 24 hrs by twofold serial dilution method. It counts as functional. The note with it: ATCC 8099, 24 h. In a few lines: as §2
Assay [8] concerns Staphylococcus aureus. Nature of the assay: Ratio of Chloromycin MIC to compound MIC for Staphylococcus aureus ATCC 6538. It counts as functional.
The subject of assay [9] is Aspergillus fumigatus. Nature of the assay: Antifungal activity against Aspergillus fumigatus ATCC 96918 after 24 hrs by twofold serial dilution method. It counts as functional. The note with it: ATCC 96918, 24 h. The method in brief: as §1
The subject of assay [10] is Staphylococcus aureus. As to the kind of experiment: Ratio of Norfloxacin MIC to compound MIC for Staphylococcus aureus ATCC 6538. It counts as functional.
Assay [11] deals with Bacillus. As to the kind of experiment: Ratio of Chloromycin MIC to compound MIC for Bacillus proteus ATCC 13315. It counts as functional.
The subject of assay [12] is Escherichia coli. Nature of the assay: Ratio of Chloromycin MIC to compound MIC for Escherichia coli ATCC 8099. Type of assay: functional.
Assay [13] relates to Bacillus subtilis. Nature of the assay: Ratio of Chloromycin MIC to compound MIC for Bacillus subtilis ATCC 21216. It counts as functional.
Assay [14] concerns Pseudomonas aeruginosa. Nature of the assay: Ratio of Chloromycin MIC to compound MIC for Pseudomonas aeruginosa ATCC 27853. Type of assay: functional.
In assay [15] the test system is Aspergillus fumigatus. Nature of the assay: Ratio of Fluconazole MIC to compound MIC for Aspergillus fumigatus ATCC 96918.

In ChEMBL document CHEMBL1817584, “Synthesis of novel fluconazoliums and their evaluation for antibacterial and antifungal activities” (2011) one finds MIC and Ratio data, which are given here for eleven molecules.

In brackets after ≈: the same amount, converted by molar mass.

On to `CCCCCCCC[n+]1cnn(CC(O)(Cn2c[n+](CCCCCCCC)cn2)c2ccc(F)cc2F)c1.[Br-].[Br-]`, for which the MIC in assay [1] stood at 2 µg/mL; in assay [2], 8 µg/mL; in assay [3], 64 µg/mL; in [4] it was 32 µg/mL; in assay [5] it was 1 µg/mL; in assay [6], 8 µg/mL. In addition, the MIC was 1 µg/mL in assay [7] and 128 µg/mL in assay [9]. Besides, the Ratio in assay [8] is recorded as 64; in [10] it was 8.
Take `OC(Cn1c[n+](CCOc2ccc3ccccc3c2)cn1)(Cn1c[n+](CCOc2ccc3ccccc3c2)cn1)c1ccc(F)cc1F.[Br-].[Br-]`: the MIC is 8 µg/mL in [1]; 8 µg/mL in [2]; 4 µg/mL in assay [3]; 64 µg/mL in assay [4]; 4 µg/mL in [5]; 32 µg/mL in [6]. Further, the MIC in assay [7] was 2 µg/mL; in [9], 128 µg/mL. Moreover, the Ratio in [11], in assay [12], in assay [13], in assay [14] and in assay [8] was 4 in each case.
For the molecule `F[P-](F)(F)(F)(F)F.F[P-](F)(F)(F)(F)F.OC(Cn1c[n+](Cc2ccc(Cl)cc2Cl)cn1)(Cn1c[n+](Cc2ccc(Cl)cc2Cl)cn1)c1ccc(F)cc1F`, the MIC in assay [1] amounted to 128 µg/mL; in assay [2], 64 µg/mL; in assay [3] it was 1 µg/mL; in [4], 32 µg/mL; in assay [5], 32 µg/mL; in [6], 32 µg/mL. Moreover, the MIC in assay [7] is at most 0.25 µg/mL; in [9] it was 256 µg/mL. For the same molecule, in assay [12], the Ratio is on record as 256.
Consider `O=C1c2cccc3c(Br)ccc(c23)C(=O)N1CCCCCC[n+]1cnn(CC(O)(Cn2c[n+](CCCCCCN3C(=O)c4cccc5c(Br)ccc(c45)C3=O)cn2)c2ccc(F)cc2F)c1.[Br-].[Br-]`, for which the MIC in assay [1] is 16 µg/mL; in assay [2], 32 µg/mL; in assay [3], 64 µg/mL; in assay [4] it was 64 µg/mL; in [5] it was 8 µg/mL; in assay [6], 16 µg/mL. Moreover, the figures for the MIC in [7] and in assay [9] were 8 µg/mL and 32 µg/mL, respectively. The Ratio in [15] worked out at 8.
In the case of `OC(Cn1c[n+](Cc2ccc(Cl)cc2Cl)cn1)(Cn1c[n+](Cc2ccc(Cl)cc2Cl)cn1)c1ccc(F)cc1F.[Cl-].[Cl-]`, the MIC came out at 16 µg/mL in assay [1]; 4 µg/mL in assay [2]; 0.5 µg/mL in assay [3]; 16 µg/mL in assay [4]; 8 µg/mL in assay [5]; 4 µg/mL in assay [6]. For the same molecule, the MIC in [7] stood at 4 µg/mL; in [9], 128 µg/mL. The Ratio in assay [11] amounted to 32.
Consider `O=C1c2cccc3c(Br)ccc(c23)C(=O)N1CCC[n+]1cnn(CC(O)(Cn2c[n+](CCCN3C(=O)c4cccc5c(Br)ccc(c45)C3=O)cn2)c2ccc(F)cc2F)c1.[Br-].[Br-]`, for which the MIC was found to be 8 µg/mL in [1]; 16 µg/mL in assay [2]; 32 µg/mL in [3]; 64 µg/mL in assay [4]; 8 µg/mL in [5]; 4 µg/mL in assay [6]. Further, the MIC in assay [7] is 8 µg/mL; in assay [9], 16 µg/mL. Besides, the Ratio in assay [15] is recorded as 8.
As for `O=C1c2cccc3c(Br)ccc(c23)C(=O)N1CCCCCCBr`, the MIC in assay [1] was above 256 µg/mL; in assay [2], above 256 µg/mL; in assay [3] it was above 256 µg/mL; in [4] it was above 256 µg/mL; in assay [5] it was 256 µg/mL (≈ 583 µM); in assay [6] it was above 256 µg/mL. Moreover, the figures for the MIC in assay [7] and in assay [9] were above 256 µg/mL and 256 µg/mL (≈ 583 µM), respectively.
With `CCCCCCCCCCCC[n+]1cnn(CC(O)(Cn2c[n+](CCCCCCCCCCCC)cn2)c2ccc(F)cc2F)c1.[Br-].[Br-]`, the minimal inhibitory concentration (MIC) in assay [1] was 2 µg/mL; in assay [2], 8 µg/mL; in [3] it was 8 µg/mL; in assay [4] it was above 256 µg/mL; in [5] it was 2 µg/mL; in assay [6] it was 32 µg/mL. For the same molecule, the MIC in assay [7] was 2 µg/mL; in assay [9], above 256 µg/mL.
For the molecule `Fc1ccc(Cn2c[n+](CCOc3ccc4ccccc4c3)cn2)c(F)c1.[Br-]`, the MIC in assay [1] was found to be 32 µg/mL; in assay [2] it was 8 µg/mL; in assay [3], 16 µg/mL; in [4] it was 64 µg/mL; in assay [5], 16 µg/mL; in assay [6] it was 64 µg/mL. For the same molecule, the MIC was 8 µg/mL in assay [7] and 128 µg/mL in assay [9].
`Cc1cccc(C[n+]2cnn(CC(O)(Cn3c[n+](Cc4cccc(C)c4)cn3)c3ccc(F)cc3F)c2)c1.[Br-].[Br-]`: the MIC in assay [1] is 64 µg/mL; in [2], 256 µg/mL; in assay [3] it was 256 µg/mL; in assay [4], 256 µg/mL; in assay [5] it was 16 µg/mL; in assay [6], 256 µg/mL. Moreover, the results for the MIC in assay [7] and in assay [9] were 128 µg/mL and 256 µg/mL, respectively.
On to `O=C1c2cccc3c(Br)ccc(c23)C(=O)N1CCCCCCn1c[n+](Cc2ccc(F)cc2F)cn1.[Br-]`, for which the MIC was determined as 64 µg/mL in [1]; 8 µg/mL in [2]; 16 µg/mL in assay [3]; 128 µg/mL in assay [4]; 16 µg/mL in assay [5]; 64 µg/mL in assay [6]. For the same molecule, the MIC in [7] stood at 32 µg/mL; in [9] it was 64 µg/mL.
